Assay results: ChEMBL document CHEMBL2396655, “Design, synthesis, and biological evaluation of (E)-N-aryl-2-arylethenesulfonamide analogues as potent and orally bioavailable microtubule-targeted anticancer agents” (J Med Chem, 2013)
Values after ≈ are worked out from the molar mass of the structure shown. Active and inactive are the calls of the source. The rule behind the calls is not given here.

Assays:
[1] = test system: Mus musculus; experiment: AUC in ICR mouse at 5 mg/kg, iv by LC-MS/MS analysis; type: ADME, organism-based, Plasma; parameters: dose 5 mg/kg, route intravenous; conditions: in vivo
Method in brief: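 Male ICR mice, 6–8 weeks old, N=3 per group. Single 5 mg/kg dose in NMP:PEG300:water (1:4:5 v/v), given as IV bolus or oral gavage. Serial arterial blood was drawn through a carotid cannula at 2–360 min. Plasma was protein-precipitated with acetonitrile containing internal standard and assayed by LC/MS/MS. Parameters were derived by noncompartmental analysis.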

[2] = test system: Plasma; experiment: Plasma protein binding in human at 10 to 50 uM by equilibrium dialysis; type: ADME, cell-free
[3] = test system: MDCK; experiment: Apparent permeability from basolateral to apical side in MDCK cells expressing MDR-1 at 10 uM after 90 mins by LC-MS/MS analysis; type: ADME, cell-based, Canis lupus familiaris; conditions: dog, 1.5 h
Method in brief: (§1)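 MDCK-MDR1 (Pgp-expressing) monolayers were used 3–4 days post-seeding, only if TEER exceeded 1000 Ω·cm² before and after the run. Compound starting concentration was 10 μM. Transport was measured A→B and B→A over 90 min and quantified by LC/MS/MS. Apparent permeabilities gave the efflux ratio.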

[4] = test system: MDCK; experiment: Apparent permeability from apical to basolateral side in MDCK cells expressing MDR-1 at 10 uM after 90 mins by LC-MS/MS analysis; type: ADME, cell-based, Canis lupus familiaris; conditions: dog, 1.5 h; method in brief: as §1
[5] = Solubility of the compound in PBS by nephelometric analysis; type: physicochemical
Method in brief: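 Aqueous solubility in PBS was measured by nephelometry; the limit of complete solubility was taken as the concentration giving a statistical increase of light scattering over blank.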

[6] = Cytotoxicity against human Caco2 cells after 1 hr by Alamar Blue assay; type: cell-based; conditions: Caco-2 cells, read-out: LD50
[7] = Growth inhibition of multidrug-resistant human MES-SA/Dx5 cells; type: functional
[8] = test system: BT-20; experiment: Antitumor activity against human BT20 cells xenografted in NCR-nu/nu mouse assessed as reduction in tumor volume at 20 mg/kg, ip treated 3 times a week for 2 weeks measured on alternate days for 14 days; type: functional, organism-based; parameters: dose 20 mg/kg
Method in brief: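 Female athymic NCr-nu/nu mice were implanted subcutaneously in the hind leg with 0.5–1.0×10⁷ BT20 cells. Mice were paired once tumours reached about 100–150 mm³ (vehicle N=7, treated N=8). Dosing was 20 mg/kg IP in DMSO (0.1 mL), 3×/week for 2 weeks. Calipers measured two dimensions; volume = L×S²×π/6. Body weight was recorded at each measurement.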

[9] = test system: Liver; experiment: Metabolic stability in rat liver S9 fraction assessed as compound remaining at 10 uM after 1 hr by LC-MS/MS analysis; type: ADME, subcellular; conditions: s9, 1 h
Method in brief: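 Compound at 10 μM was incubated with rat, dog or human liver S9 fraction (1 mg/mL) for 0, 30 and 60 min. Parent remaining at 1 h was quantified by LC-MS/MS.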

[10] = test system: MIA PaCa-2; experiment: Antitumor activity against human MIAPaCa2 cells assessed as inhibition of anchorage-independent growth after 3 weeks by NBT staining-based soft agar assay; type: functional, cell-based
Method in brief: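 MIA-PaCa-2 cells (1.0×10⁵) in growth medium with compound were mixed into 0.4% Noble top agar over a 0.8% bottom layer. Each concentration was plated in triplicate. Plates were incubated 3 weeks at 37 °C, 5% CO₂, then stained with 0.05% nitroblue tetrazolium for 48 h and photographed.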

[11] = molecular target: Tubulin (Homo sapiens) (UniProt P68371+Q9H4B7+P0DPH7+P68366+Q13509+Q71U36+P04350+Q3ZCM7+P07437+P68363+Q9BQE3+Q6PEY2+Q13885+Q9BVA1+Q9BUF5); experiment: Inhibition of tubulin polymerization in human DU145 cells at 10 to 50 nM pretreated with paclitaxel for 24 hrs followed by compound treatment for 4 hrs by Western blotting analysis; type: cell-based; conditions: DU-145
Method in brief: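 DU145 cells were plated at 1.0×10⁴/well and treated for 24 h. Alternatively, cells were pretreated with paclitaxel for 24 h, then exposed to compound for 4 h. Cells were lysed in hypotonic buffer (1 mM MgCl₂, 2 mM EGTA, Tris pH 6.6, 0.5% NP40, protease inhibitors) and spun 10 min at 14,000 rpm. Pellet (polymerized) and supernatant (soluble) fractions were blotted for α-tubulin.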

[12] = molecular target: Tubulin (Sus scrofa) (UniProt P02554+P02550); experiment: Competitive binding affinity to pig brain tubulin paclitaxel binding site at 0.1 to 100 uM after 1 hr by mass spectrophotometric analysis in presence of paclitaxel and GTP
Method in brief: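 Porcine brain tubulin (1.0 mg/mL) in PIPES 80 mM, MgCl₂ 2 mM, EGTA 0.5 mM, pH 6.9, at 37 °C. […] Competitor was 0.1–100 μM for 1 h. Unbound ligand in the 30 kDa ultrafiltrate was measured by MS. Runs were in triplicate; IC50 came from a Hill fit.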

[13] = species on record: Bos taurus; experiment: Inhibition of bovine brain tubulin assessed as destabilization of microtubule polymerization at 10 uM over 40 mins by spectrophotometric analysis
Method in brief: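 Purified bovine brain tubulin was incubated at 37 °C with 10 μM compound, DMSO or reference agents. Polymerization was followed as rising absorbance at 340 nm over 40 min. Data are representative of three independent experiments.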

[14] = test system: DU-145; experiment: Mitotoic arrest in human DU145 cells assessed as rosette of condensed DNA without mitotic spindle at 25 nM after 24 hrs by FITC and propidium iodide staining-based confocal laser microscopic analysis; type: functional, cell-based
Method in brief: (§2)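 DU145 cells grown on glass coverslips, exposed to 0.025 μM for 24 h, fixed in 4% paraformaldehyde, permeabilized in PBS with 10% FBS/0.1% Triton X-100, stained with FITC-conjugated anti-α-tubulin (DM1A, 1 h, 37 °C) and propidium iodide (1 μg/mL, 5 min), then imaged by confocal microscopy (60× objective, XYZ-sectioning); DMSO-treated cells as vehicle.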

[15] = test system: DU-145; experiment: Mitotoic arrest in human DU145 cells assessed as presence of micronucleated cells at 25 nM after 24 hrs by FITC and propidium iodide staining-based confocal laser microscopic analysis; type: functional, cell-based; method in brief: as §2
[16] = test system: DU-145; experiment: Mitotoic arrest in human DU145 cells assessed as complete depolymerization of microtubule cytoskeleton at 25 nM after 24 hrs by FITC and propidium iodide staining-based confocal laser microscopic analysis; type: functional, cell-based; method in brief: as §2
[17] = test system: DU-145; experiment: Mitotoic arrest in human DU145 cells assessed as misalignment of chromosomes at 25 nM after 24 hrs by FITC and propidium iodide staining-based confocal laser microscopic analysis; type: functional, cell-based; method in brief: as §2
[18] = Cytotoxicity against human H80 cells after 96 hrs by trypan blue exclusion assay; type: functional; conditions: H80, 96 h
Method in brief: (§3)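 Cells were grown in DMEM or RPMI with 10% FBS and plated at 2.5×10⁴ cells/well in 12-well dishes. Compounds were added 24 h later at various concentrations. After 96 h, viable cells were counted by trypan blue exclusion from duplicate wells. Results are the mean of two independent experiments.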

[19] = test system: NCI-H417; experiment: Cytotoxicity against human NCI-N417 cells after 96 hrs by trypan blue exclusion assay; type: functional; conditions: NCI-H417, 96 h
Method in brief: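 Cells grown in DMEM or RPMI with 10% FBS and 1 unit/mL penicillin-streptomycin, seeded in 12-well dishes at 2.5 ×10⁴ cells/mL/well. Compound added 24 h later at various concentrations. Viable cells counted by trypan blue exclusion from duplicate wells after 96 h. Value taken from dose-response curves of two independent experiments.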

[20] = test system: A-431; experiment: Cytotoxicity against human A431 cells after 96 hrs by trypan blue exclusion assay; type: functional; conditions: A-431, 96 h; method in brief: as §3
[21] = test system: DU-145; experiment: Cytotoxicity against human DU145 cells after 96 hrs by trypan blue exclusion assay; type: functional, cell-based; method in brief: as §3

COc1cc(OC)c(/C=C/S(=O)(=O)Nc2ccc(OC)c(N)c2)c(OC)c1
AUC [1]: 2040 ng·h/mL | PPB [2]: 99.67% | Papp [3]: 72 ×10⁻⁶ cm/s | Papp [4]: 9.1 ×10⁻⁶ cm/s | solubility kinetic [5]: 62.5 µM (≈ 24.7 µg/mL) | CC50 at 1 h [6]: > 1000 µM | GI50 [7]: 0.01 µM | Activity [8]: Active | Stability [9]: 33% | inhibition [10]: Dose-dependent effect | inhibition [11]: Active | Activity [12]: inactive | inhibition [13]: Active | Activity [14]: Active | Activity [15]: Active | Activity [16]: Active | Activity [17]: Active | GI50 [18]: 0.004 µM | GI50 [19]: 0.004 µM | GI50 [20]: 0.005 µM | Activity [21]: Dose-dependent effect | IC50 ([21]; DU-145, 96 h): 0.005 µM
